The subject of experiment [1] is Endolysin (Enterobacteria phage T4), P00720 [L99A,M102H]. The following applies: Tequatrovirus T4.
For experiment [2] the test system is unchanged. Briefly: Binding affinity to Enterobacteria phage T4 lysozyme harboring L99A/M102H double mutant expressed in Escherichia coli BL21(DE3) assessed as change in melting temperature at 1 mM at pH 6.8 by circular dichroism analysis. As to conditions: Tequatrovirus T4. The gist of the method:
(§1)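 CD thermal unfolding at pH 6.8 of Ni-NTA-purified T4 lysozyme L99A/M102H expressed from pET-28 in E. coli BL21(DE3). Ligand added from DMSO to 0.5 or 1 mM final, 0.1% DMSO final in all samples and controls. ΔCp set to 8.1 kJ mol⁻¹ K⁻¹. ΔTm ≥0.4 °C scored as binding. ΔGmelt = ΔTm × ΔH/Tm.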

The test system is the same in experiment [3]. The following applies: Tequatrovirus T4. The source holds these as a separate data set.
The test system is the same in experiment [4]. Briefly: Binding affinity to Enterobacteria phage T4 lysozyme L99A/M102H double mutant expressed in Escherichia coli BL21(DE3) assessed as change in melting temperature at 0.5 mM at pH 5.4 by circular dichroism analysis. As to conditions: Tequatrovirus T4. In outline:
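T4 lysozyme L99A/M102H from pET-28 in E. coli BL21(DE3), purified on Ni-NTA, ≥95% pure. Thermal melts followed by CD at pH 5.4, at least in triplicate. Ligand added from DMSO to 0.5 mM final, 0.1% DMSO final, controls included. ΔCp set to 10.5 kJ mol⁻¹ K⁻¹. Binder cutoff is ΔTm ≥0.4 °C. ΔGmelt = ΔTm × ΔS, with ΔS = ΔH/Tm.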

Experiment [5] has the same test system. Briefly: Binding affinity to Enterobacteria phage T4 lysozyme L99A/M102H double mutant expressed in Escherichia coli BL21(DE3) assessed as change in melting temperature at 0.5 mM at pH 6.8 by circular dichroism analysis. The following applies: Tequatrovirus T4. The gist of the method: as §1
In another experiment the target is Endolysin (Enterobacteria phage T4, UniProt P00720, L99A/M102H). The arrangement: species or system Tequatrovirus T4.
Experiment [6] has as its system Endolysin (Enterobacteria phage T4), P00720 [L99A,M102H]. As to conditions: Tequatrovirus T4. This is another data set of the same source.
Experiment [7] has the same test system. The following applies: Tequatrovirus T4. The source holds these as a separate data set.

Molecules are shown by their SMILES. pKd: −log10 of the molar value.

`CC(CO)c1ccccc1` (configuration not stated): the ΔTm in experiment [1] was determined as 0.1 °C.

Regarding `OCc1ccc(Cl)c(Cl)c1`, in experiment [1], the ΔTm was 0.2 °C.

For `OCc1cccc(Br)c1`, the ΔTm in experiment [1] is -0.7 °C.

Regarding `Oc1cc(C(F)(F)F)ccn1`, in experiment [1], the ΔTm worked out at 0.1 °C.

With `N#Cc1cc(Br)ccc1O`, the ΔTm in experiment [1] was 2.2 °C.

For the compound `Nc1ncc(Cl)s1`, the ΔTm in experiment [1] was found to be 1.1 °C.

Turning to `Nc1ccc(F)cc1Cl`, the ΔTm in experiment [1] is -0.3 °C; in experiment [2] it was 1.3 °C.

On to `CC(=O)c1ccc(O)cc1`, for which the ΔTm in experiment [1] was determined as 0.5 °C.

On to `N#CNC#N`, for which the ΔTm in experiment [1] is -0.6 °C.

With `O=[N+]([O-])c1ccc(O)cc1`, the ΔTm turned out to be 5 °C in experiment [1] and 4.5 °C in experiment [2].

For the compound `OCCS`, the ΔTm in experiment [3] amounted to 0 °C.

On to `Cc1cc(C)[nH]n1`, for which the results for the shift in melting temperature (ΔTm) in experiment [1] and in experiment [2] were -0.3 °C and 1.4 °C, respectively.

With `Clc1n[nH]c2ncccc12`, the values for the ΔTm in experiment [4] and in experiment [5] were 0.1 °C and 1 °C, respectively.

In the case of `c1ccncc1`, the shift in melting temperature (ΔTm) in experiment [2] came to 0.1 °C.

For the compound `OCCn1cccn1`, in experiment [1], the ΔTm turned out to be 0.3 °C.

For `OCc1cc(Cl)ccc1Cl`, in experiment [1], the ΔTm was -0.1 °C.

For `Cc1cc(C)n(CO)n1`, the ΔTm was -0.7 °C in experiment [1] and 0.3 °C in experiment [2].

For `CCc1cc(O)ccc1Cl`, the ΔTm in experiment [1] was -0.9 °C.

`C#Cc1ccccc1N`: the ΔTm in experiment [4] and in experiment [5] was 0.5 °C in each case.

Turning to `C=CCc1ccccc1O` [2-ALLYLPHENOL], in experiment [3], the ΔTm came out at 2.9 °C.

For the compound `N#Cc1ccc([N+](=O)[O-])s1`, in experiment [1], the ΔTm came out at 0.2 °C.

With `CSc1ccc(F)cc1`, the shift in melting temperature (ΔTm) in experiment [1] worked out at 0.4 °C.

As to `Cc1cc(C(F)(F)F)n[nH]1`, the ΔTm in experiment [1] came to 1.9 °C.

With `Brc1c[nH]cn1`, the ΔTm in experiment [1] was determined as 0.4 °C. The compound further showed a pKd at Endolysin of 3.50.

Turning to `O=C(O)C(F)(F)F`, the ΔTm in experiment [6] is -0.8 °C.

Turning to `Nc1ccccc1`, the ΔTm was determined as 0.2 °C in experiment [4] and 0.5 °C in experiment [5].

On to `C=CSc1ccccc1`, for which the ΔTm in experiment [1] worked out at 1 °C.

Turning to `c1ccc2oncc2c1`, in experiment [1], the ΔTm stood at 0.2 °C.

As to `FC(F)(F)c1c[nH]cn1`, in experiment [1], the shift in melting temperature (ΔTm) is 1 °C.

As for `O=Cc1cc(O)ccc1Br`, in experiment [4], the thermal shift (ΔTm) turned out to be 0.9 °C.

As to `N#Cc1ccccc1O`, in experiment [7], the shift in melting temperature (ΔTm) was 0.6 °C.

Take `Nc1cc(F)c(F)cc1Br`: the results for the ΔTm in experiment [1] and in experiment [2] were 0.2 °C and 0.8 °C, respectively.

As for `C#CC(O)c1ccccc1` (configuration not stated), the ΔTm in experiment [6] was determined as 2.2 °C.
